PME-1 inh – PME-1 inhibitors via competitive probe labeling, primary screen, biochemical, fluorescence polarization, FP-Rh probe, HTS | Protein phosphatase methylesterase 1 (Homo sapiens), Q9Y570 | recombinant PME-1 | inhibition, % at 5.9 µM | 320,000 compounds, 0.53% hits | AID 2130, 2009;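 active = inhibition above the campaign mean of all compounds plus 3 SD, cut at about 26% in these data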;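 also: competitive labeling of PME-1 active site by serine hydrolase directed probe; 0% = PME-1 with DMSO and 100% = wells lacking PME-1 enzyme; inhibitors block probe labeling so polarization falls and inhibition rises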
Target sequence (Q9Y570 whole entry, looked up): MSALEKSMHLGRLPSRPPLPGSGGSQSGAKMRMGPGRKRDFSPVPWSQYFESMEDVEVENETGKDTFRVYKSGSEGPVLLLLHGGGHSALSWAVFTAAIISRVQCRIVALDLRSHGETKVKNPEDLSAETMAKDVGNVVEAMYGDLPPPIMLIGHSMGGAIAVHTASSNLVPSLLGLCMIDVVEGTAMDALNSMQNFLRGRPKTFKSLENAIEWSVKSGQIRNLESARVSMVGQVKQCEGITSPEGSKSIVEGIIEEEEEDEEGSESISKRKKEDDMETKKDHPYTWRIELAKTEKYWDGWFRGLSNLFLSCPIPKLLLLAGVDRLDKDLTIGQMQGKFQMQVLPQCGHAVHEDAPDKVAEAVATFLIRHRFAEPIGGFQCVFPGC
ABHD4 inh – ABHD4 inhibitors, primary screen, biochemical, fluorescence polarization, mouse | purified mABHD4, FP-Rh probe fluorescence polarization | 370,000 compounds, 0.54% hits | (Lyso)-N-acylphosphatidylethanolamine lipase (Mus musculus), Q8VD66 | inhibition, % at 8.92 µM | AID 720543, 2013;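 active = inhibition exceeding the mean over every tested compound plus 3 SD, cut at about 30% in these data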;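 also: 0% = plate median of compound wells and 100% = S159A mutant with DMSO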
Target sequence (Q8VD66 whole entry, looked up): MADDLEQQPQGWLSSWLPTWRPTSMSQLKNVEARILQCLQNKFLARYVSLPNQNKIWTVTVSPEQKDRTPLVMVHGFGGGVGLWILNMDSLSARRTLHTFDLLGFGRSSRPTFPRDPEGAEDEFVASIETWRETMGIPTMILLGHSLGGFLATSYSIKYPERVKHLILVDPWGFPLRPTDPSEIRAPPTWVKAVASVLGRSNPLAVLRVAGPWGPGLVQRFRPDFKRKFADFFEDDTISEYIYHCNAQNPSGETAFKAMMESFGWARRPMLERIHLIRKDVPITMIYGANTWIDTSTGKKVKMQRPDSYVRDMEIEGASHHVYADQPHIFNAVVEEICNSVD
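system = mouse ABHD4 enzyme, wild type | medium = HEPES pH 7.0, NaCl, Pluronic buffer | also added = FP-Rh probe | incubation = Enzyme–compound pre-incubation 45 min, then probe 60 min, both 25 °C | technique = fluorescence polarization, excitation 525 nm, emission 598 nm, BODIPY TMR filters | controls = S159A mutant high control, sample median low control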
TCR CD3 inh – inhibitors of human TCR-CD3 interaction, primary screen, biochemical, fluorescence, TAMRA-labeled TCR probe. T-cell receptor (TCR). 360,000 compounds, 0.37% hits. inhibition, % at 9.4 µM;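 also: recombinant mutant TCR 2C K166C tagged with TAMRA read by polarization; 0% = receptor in buffer alone and 100% = receptor with positive control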
HTRA1 inhibitor – HTRA1 serine protease inhibitors, primary screen, biochemical, fluorescence polarization, HTS | Q92743 | recombinant HTRA1, FP-rhodamine activity-based probe | inhibition, % at 5.96 µM | 340,000 compounds, 0.5% hits | AID 504803, 2011; in the data active = inhibition above about 36%;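 also: 0% = enzyme with DMSO and 100% = wells lacking enzyme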
Fam108B counter – mouse Fam108B serine hydrolase inhibitors, primary screen, counter-screen for RBBP9 inhibitor project, biochemical, fluorescence polarization. recombinant Fam108B, FP-Rh probe fluorescence polarization. inhibition, % at 9.51 µM. 300,000 compounds, 0.33% hits. AID 1947, 2009;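 active = inhibition above the screen mean inhibition plus 3 SD, computed separately per campaign, cut at about 18% in these data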;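 also: inhibitors lower polarization as less probe binds the enzyme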
SIAE inh – human SIAE inhibitors, primary screen, biochemical, fluorescence polarization, FP-Rh probe, 1536-well HTS; SIAE FP-Rh probe binding; inhibition, % at 9.66 µM; 370,000 compounds, 0.69% hits; AID 1053197, 2014; Sialate O-acetylesterase (Homo sapiens), Q9HAT2;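 active = inhibition above a cutoff: mean of compounds within the control limits plus 3 SD of those, cut at about 17% in these data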;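 also: 0% = plate median of compound wells and 100% = probe without SIAE protein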
BSA TAMRA ctr – compounds interfering with TAMRA-BSA probe, counter-screen for TCR-CD3 interaction inhibitor project, biochemical, fluorescence, TAMRA-labeled BSA | 1,200 compounds, 10% hits | inhibition, % at 9.4 µM | TAMRA-labeled BSA probe fluorescence counterscreen | shares compounds with TCR CD3 inh | AID 652035, 2013; in the data active = inhibition above about 23%;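 also: 0% = buffer low control and 100% = reference high control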
TCR-CD3 inh conf – TCR-CD3 interaction inhibitors, retest, confirmation, biochemical, fluorescence, TAMRA-labeled TCR probe. 1,200 compounds, 48% hits. inhibition, % at 9.4 µM. shares compounds with TCR CD3 inh. TAMRA-labeled TCR probe fluorescence binding assay
Starred values were filed as active, the others as inactive; . = not tested or not shown. The list is not random: actives were taken first. Their share in the collection is about 1.8%. Rule as the data show it, unless noted: active = inhibition above about 19%; inactive = the rest.

SMILES	PME-1 inh	ABHD4 inh	TCR CD3 inh	HTRA1 inhibitor	Fam108B counter	SIAE inh	BSA TAMRA ctr	TCR-CD3 inh conf
COc1cccc(/C=N/Nc2nc3ccccc3n3cnnc23)c1	-13.6	6.5	-6.5	-0.2	1.5	-6.9	.	.
O=C(NNC(=O)c1nn(-c2ccc(F)cc2)ccc1=O)Nc1cccc(Cl)c1	1.4	1.3	34.4*	.	-3.7	9.7	-14.3	25.6*
Cc1cc2nc3c(=O)[nH]c(=O)[nH]c3nc2c([N+](=O)[O-])c1N	.	18.3	24.4*	28.9	.	11.7	84.9*	102.8*
CC(COc1cccc(C#N)c1)CN1CCC(C(O)(c2ccccc2)c2ccccc2)CC1 (configuration not stated)	.	-0.5	.	.	.	-0.1	.	.
CC(C)(C)c1ccc(OCCNCc2ccccc2)cc1	-4.4	13.4	-2.2	1.8	-0.8	-1.1	.	.
Oc1ccc2ccccc2c1/C=N/Nc1ccccc1	1.7	20.8	4.2	12.1	9.2	8.9	.	.
COc1ccc(OC)c(/C=N/c2c(-c3ccc(O)c(OC)c3)nc3ccccn23)c1	-2.5	7.4	-3.7	1.7	1.9	2.2	.	.
O=C(NC(=S)Nc1ccc(S(=O)(=O)Nc2nccs2)cc1)C1CC1	3.8	-2.7	-5.4	7.1	2.1	2.1	.	.
NS(=O)(=O)c1ccc(N/N=C/c2ccc(C(=O)O)cc2)c([N+](=O)[O-])c1	-2.4	0.8	0.8	1.7	2.5	-6.6	.	.
C(#CC1=CCCCC1)CNCc1ccccc1	.	6.7	.	.	.	4.9	.	.
CCC(=O)N(Cc1cc2c(C)ccc(C)c2[nH]c1=O)C1CCCCC1	7.9	5.2	28.9*	-1.3	2.4	3.5	-1.5	0.1
O=C(NCc1ccco1)C1CCCN(S(=O)(=O)c2cccs2)C1 (configuration not stated)	.	-2.3	.	.	.	0.4	.	.
CCOC(=O)CSc1nc2ccc(NC(C)=O)cc2s1	7.0	-1.2	-5.3	7.8	-2.8	2.8	.	.
c1ccc(-c2nc3ccccc3[nH]2)nc1	1.3	6.0	10.2	20.8	-2.8	-7.8	.	.
COC(=O)c1ccc(N)cc1O	0.1	-1.6	-1.9	-4.2	3.8	8.1	.	.
CCCCN1C(=O)C(CC(=O)NCCc2ccccn2)CC(C(=O)N2CCCCCC2)=C1C (configuration not stated)	.	2.3	5.4	.	.	-0.3	.	.
C[C@H](CO)N1C[C@H](C)[C@@H](CN(C)S(=O)(=O)c2ccc(F)cc2)Oc2ccc(NC(=O)Nc3ccc(C(F)(F)F)cc3)cc2C1=O	.	-102.1	22.3*	-141.6	.	-235.9	13.6	41.8*
COc1ccc(Cl)cc1C(=O)NC(=S)Nc1cc(-c2nc3ccccc3[nH]2)ccc1C	-45.8	-71.5	46.7*	-108.0	-43.5	-117.4	-3.6	3.2
C/C(=N\NC(=O)c1c(C)nc2ccccn12)c1ccccc1F	-1.7	4.5	-1.1	7.2	10.1	-4.5	.	.
COc1ccc(-c2cnc(C(O)c3ccc(CN4CCCCC4)cc3)[nH]2)cc1 (configuration not stated)	.	6.9	6.6	.	.	3.0	.	.
CN(Cc1ccccc1)C(=O)OCc1cn(Cc2ccccc2)nn1	.	-0.2	.	.	.	-0.2	.	.
CC(C)C[C@@H]1COc2cc(Br)ccc2S(=O)(=O)N1Cc1cn(Cc2ccc(Br)cc2)nn1	.	1.9	.	.	.	-1.0	.	.
CN(Cc1ccccc1)S(=O)(=O)c1cccc(C(=O)OCC2CCCCC2)c1	.	-5.7	.	.	.	3.6	.	.
Cc1cnc(C(=O)OCc2nc3ccsc3c(=O)[nH]2)cn1	-6.4	5.5	28.2*	-0.8	.	-3.1	-13.4	16.3
C[C@H](CO)N1C[C@H](C)[C@H](CN(C)C(=O)Nc2cccc3ccccc23)OCc2cnnn2CCCC1=O	.	-0.1	0.8	9.8	.	3.7	.	.
SMILES	PME-1 inh	ABHD4 inh	TCR CD3 inh	HTRA1 inhibitor	Fam108B counter	SIAE inh	BSA TAMRA ctr	TCR-CD3 inh conf
C[C@H](CCC(=O)N(c1ccccc1)c1ccccc1)CC1CCCCC1	.	-0.9	.	.	.	0.9	.	.
CC1CCN(S(=O)(=O)c2ccc(NC(=O)Cn3nnc(-c4ccccc4F)n3)cc2)CC1	-52.7	-6.5	19.7*	-37.8	-39.2	-52.5	8.9	23.7*
O=C(c1ccc2nc(-c3ccco3)c(-c3ccco3)nc2c1)N1CCN(c2ncccn2)CC1	15.6	32.6*	29.3*	22.2	13.9	35.5*	-0.9	24.8*
COc1cccc2c(SCC(=O)N/N=C/c3ccc(O)c(O)c3)cc(C)nc12	1.5	28.9	44.8*	.	2.3	5.0	-13.9	78.7*
CCOC(=O)c1c(C)[nH]c(C(=O)N/N=C/c2cc([N+](=O)[O-])ccc2O)c1C	-0.7	0.8	21.2*	13.8	1.9	-0.5	-9.7	40.7*
COc1ccc(/C=N/Nc2nncc3ccccc23)cc1	9.5	-1.1	2.7	4.2	1.4	2.2	.	.
COCC(=O)N[C@@H]1C[C@@H]2O[C@H](CO)CC[C@@H]2O[C@@H]1CCc1ccc(-c2ccccc2)cc1	.	0.9	.	.	.	0.3	.	.
NNC(=O)c1nc[nH]c1C(=O)Nc1ccccn1	-3.0	-2.6	38.0*	5.2	-3.2	-2.7	2.4	25.1*
Cc1csc(NC(=O)CSc2sc3c(O)cc(=O)[nH]c3c2C#N)n1	-19.1	-1.4	23.2*	-8.0	1.5	-24.8	-12.0	1.3
CCOC(=O)c1sc(NC(=O)c2cccc(S(=O)(=O)N3CCc4ccccc43)c2)c(C#N)c1C	3.1	12.1	1.4	-13.5	15.4	7.4	.	.
COc1ccc(Br)cc1C=NNC(=O)c1ccncc1	.	-0.4	.	.	.	-1.8	.	.
CCOc1cc(/C=N/NC(=O)COc2ccc(Cl)cc2)ccc1OS(=O)(=O)c1ccccc1	1.4	-33.1	28.4*	-70.2	11.0	-21.4	24.0*	35.3*
Cc1[nH]c(C)c2c(=O)n(-c3ccccc3)ncc12	-13.9	-82.9	30.8*	-3.3	3.8	-94.4	10.7	8.6

Bioassay records as filed in PubChem.
